Test results reported in ChEMBL document CHEMBL4354843, “Structure-Based Design of a Potent and Selective Covalent Inhibitor for SRC Kinase That Targets a P-Loop Cysteine” (J Med Chem, 2020).

Tests used:
[1] = biological target: Testis-specific serine/threonine-protein kinase 1 (Homo sapiens) (UniProt Q9BXA7); test: Binding affinity to wild-type human full length TSSK1B (M1 to Q367 residues) expressed in bacterial expression system assessed as residual binding level at 1 uM by Kinomescan method relative to control
Summary of the method: (§1)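 KinomeScan, an active site-directed competition binding panel of 468 kinases. The test compound was at 1 μM. The readout is remaining kinase binding as a percentage of the DMSO control. Scores above 35% were treated as weak binding and not listed.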

[2] = biological target: 1-phosphatidylinositol 3-phosphate 5-kinase (Homo sapiens) (UniProt Q9Y2I7); test: Binding affinity to wild-type human partial length PIKFYVE (F1512 to C2098 residues) expressed in mammalian expression system assessed as residual binding level at 1 uM by Kinomescan method relative to control
[3] = tested on: Receptor-type tyrosine-protein kinase FLT3 (Homo sapiens), P36888 [R834Q]; test: Binding affinity to human partial length FLT3 R834Q mutant (V592 to Y969 residues) expressed in mammalian expression system assessed as residual binding level at 1 uM by Kinomescan method relative to control
Summary of the method: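 KinomeScan active site-directed competition binding panel (468 kinases), compound tested at 1 μM. Result expressed as remaining kinase signal versus DMSO control (percent of control).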

[4] = biological target: Myosin-IIIb (Homo sapiens) (UniProt Q8WXR4); test: Binding affinity to wild-type human partial length MYO3B (M1 to D357 residues) expressed in bacterial expression system assessed as residual binding level at 1 uM by Kinomescan method relative to control
[5] = biological target: Phosphatidylinositol 4,5-bisphosphate 3-kinase catalytic subunit delta isoform (Homo sapiens) (UniProt O00329); test: Binding affinity to wild-type human partial length PIK3CD (R108 to Q1044 residues) expressed in mammalian expression system assessed as residual binding level at 1 uM by Kinomescan method relative to control
[6] = biological target: BDNF/NT-3 growth factors receptor (Homo sapiens) (UniProt Q16620); test: Binding affinity to wild-type human partial length TRKB (Q547 to G838 residues) expressed in mammalian expression system assessed as residual binding level at 1 uM by Kinomescan method relative to control
[7] = biological target: Phosphatidylinositol 4-phosphate 5-kinase type-1 gamma (Homo sapiens) (UniProt O60331); test: Binding affinity to wild-type human partial length PIP5K1C (M1 to T668 residues) expressed in mammalian expression system assessed as residual binding level at 1 uM by Kinomescan method relative to control
[8] = biological target: Serine/threonine-protein kinase ULK3 (Homo sapiens) (UniProt Q6PHR2); test: Binding affinity to wild-type human partial length ULK3 (M1 to Q290 residues) expressed in mammalian expression system assessed as residual binding level at 1 uM by Kinomescan method relative to control
[9] = biological target: Serine/threonine-protein kinase N1 (Homo sapiens) (UniProt Q16512); test: Binding affinity to wild-type human partial length PKN1 (E598 to C948 residues) expressed in bacterial expression system assessed as residual binding level at 1 uM by Kinomescan method relative to control
Summary of the method: (§2)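 Active-site-directed competition binding panel of 468 kinases (KinomeScan), compound at 1 μM. The read-out is kinase remaining bound, given as a percentage of the DMSO control. […]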

[10] = biological target: Cyclin-dependent kinase 19 (Homo sapiens) (UniProt Q9BWU1); test: Binding affinity to wild-type human partial length CDK11 (M1 to N360 residues) expressed in bacterial expression system assessed as residual binding level at 1 uM by Kinomescan method relative to control; summary of the method: as §1
[11] = biological target: Mitogen-activated protein kinase kinase kinase 15 (Homo sapiens) (UniProt Q6ZN16); test: Binding affinity to wild-type human partial length MAP3K15 (T625 to L932 residues) expressed in mammalian expression system assessed as residual binding level at 1 uM by Kinomescan method relative to control; summary of the method: as §2
[12] = biological target: Serine/threonine-protein kinase Nek4 (Homo sapiens) (UniProt P51957); test: Binding affinity to wild-type human full length NEK4 (M1 to F841 residues) expressed in mammalian expression system assessed as residual binding level at 1 uM by Kinomescan method relative to control; summary of the method: as §1
[13] = biological target: Serine/threonine-protein kinase PAK 5 (Homo sapiens) (UniProt Q9P286); test: Binding affinity to wild-type human partial length PAK7 (Y400 to H719 residues) expressed in bacterial expression system assessed as residual binding level at 1 uM by Kinomescan method relative to control
[14] = biological target: Tyrosine-protein kinase Fes/Fps (Homo sapiens) (UniProt P07332); test: Binding affinity to wild-type human partial length FES (I527 to R822 residues) expressed in bacterial expression system assessed as residual binding level at 1 uM by Kinomescan method relative to control
[15] = biological target: Protein kinase C eta type (Homo sapiens) (UniProt P24723); test: Binding affinity to wild-type human partial length PRKCH (S324 to P683 residues) expressed in bacterial expression system assessed as residual binding level at 1 uM by Kinomescan method relative to control
[16] = biological target: Tyrosine-protein kinase BTK (Homo sapiens) (UniProt Q06187); test: Binding affinity to wild-type human full length BTK (M1 to S659 residues) expressed in mammalian expression system assessed as residual binding level at 1 uM by Kinomescan method relative to control; summary of the method: as §1
[17] = biological target: Tyrosine-protein kinase HCK (Homo sapiens, UniProt P08631); test: Inhibition of HCK (unknown origin)
[18] = biological target: Casein kinase I isoform gamma-1 (Homo sapiens) (UniProt Q9HCP0); test: Binding affinity to wild-type human partial length CSNK1G1 (T15 to S353 residues) expressed in bacterial expression system assessed as residual binding level at 1 uM by Kinomescan method relative to control
[19] = biological target: TGF-beta receptor type-1 (Homo sapiens) (UniProt P36897); test: Binding affinity to wild-type human partial length TGFBR1 (D179 to M503 residues) expressed in bacterial expression system assessed as residual binding level at 1 uM by Kinomescan method relative to control
[20] = biological target: Serine/threonine-protein kinase Sgk2 (Homo sapiens) (UniProt Q9HBY8); test: Binding affinity to wild-type human partial length SGK2 (L54 to C427 residues) expressed in mammalian expression system assessed as residual binding level at 1 uM by Kinomescan method relative to control
[21] = biological target: Calcium/calmodulin-dependent protein kinase type II subunit alpha (Homo sapiens) (UniProt Q9UQM7); test: Binding affinity to wild-type human partial length CAMK2A (M1 to K328 residues) expressed in bacterial expression system assessed as residual binding level at 1 uM by Kinomescan method relative to control
[22] = biological target: STE20/SPS1-related proline-alanine-rich protein kinase (Homo sapiens) (UniProt Q9UEW8); test: Binding affinity to wild-type human partial length STK39 (P43 to I357 residues) expressed in mammalian expression system assessed as residual binding level at 1 uM by Kinomescan method relative to control
[23] = biological target: Interleukin-1 receptor-associated kinase 4 (Homo sapiens) (UniProt Q9NWZ3); test: Binding affinity to wild-type human partial length IRAK4 (M1 to S460 residues) expressed in mammalian expression system assessed as residual binding level at 1 uM by Kinomescan method relative to control

TGF-beta receptor type-1 (Homo sapiens), sequence (P36897 whole entry, the tested form may be a part): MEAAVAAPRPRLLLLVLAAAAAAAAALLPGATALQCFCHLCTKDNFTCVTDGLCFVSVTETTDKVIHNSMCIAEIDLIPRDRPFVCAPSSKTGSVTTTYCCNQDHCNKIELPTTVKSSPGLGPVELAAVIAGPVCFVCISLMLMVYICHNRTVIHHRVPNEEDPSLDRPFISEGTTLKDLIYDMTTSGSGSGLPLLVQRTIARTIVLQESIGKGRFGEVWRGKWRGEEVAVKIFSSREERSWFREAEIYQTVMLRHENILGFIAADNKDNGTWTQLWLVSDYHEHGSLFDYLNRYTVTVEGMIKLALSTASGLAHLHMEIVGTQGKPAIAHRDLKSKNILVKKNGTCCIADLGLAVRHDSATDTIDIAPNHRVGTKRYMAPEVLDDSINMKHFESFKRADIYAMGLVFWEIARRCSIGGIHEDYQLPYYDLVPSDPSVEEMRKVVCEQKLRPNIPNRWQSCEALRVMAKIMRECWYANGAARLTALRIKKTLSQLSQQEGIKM
Mitogen-activated protein kinase kinase kinase 15 (Homo sapiens), sequence (Q6ZN16 whole entry, the tested form may be a part): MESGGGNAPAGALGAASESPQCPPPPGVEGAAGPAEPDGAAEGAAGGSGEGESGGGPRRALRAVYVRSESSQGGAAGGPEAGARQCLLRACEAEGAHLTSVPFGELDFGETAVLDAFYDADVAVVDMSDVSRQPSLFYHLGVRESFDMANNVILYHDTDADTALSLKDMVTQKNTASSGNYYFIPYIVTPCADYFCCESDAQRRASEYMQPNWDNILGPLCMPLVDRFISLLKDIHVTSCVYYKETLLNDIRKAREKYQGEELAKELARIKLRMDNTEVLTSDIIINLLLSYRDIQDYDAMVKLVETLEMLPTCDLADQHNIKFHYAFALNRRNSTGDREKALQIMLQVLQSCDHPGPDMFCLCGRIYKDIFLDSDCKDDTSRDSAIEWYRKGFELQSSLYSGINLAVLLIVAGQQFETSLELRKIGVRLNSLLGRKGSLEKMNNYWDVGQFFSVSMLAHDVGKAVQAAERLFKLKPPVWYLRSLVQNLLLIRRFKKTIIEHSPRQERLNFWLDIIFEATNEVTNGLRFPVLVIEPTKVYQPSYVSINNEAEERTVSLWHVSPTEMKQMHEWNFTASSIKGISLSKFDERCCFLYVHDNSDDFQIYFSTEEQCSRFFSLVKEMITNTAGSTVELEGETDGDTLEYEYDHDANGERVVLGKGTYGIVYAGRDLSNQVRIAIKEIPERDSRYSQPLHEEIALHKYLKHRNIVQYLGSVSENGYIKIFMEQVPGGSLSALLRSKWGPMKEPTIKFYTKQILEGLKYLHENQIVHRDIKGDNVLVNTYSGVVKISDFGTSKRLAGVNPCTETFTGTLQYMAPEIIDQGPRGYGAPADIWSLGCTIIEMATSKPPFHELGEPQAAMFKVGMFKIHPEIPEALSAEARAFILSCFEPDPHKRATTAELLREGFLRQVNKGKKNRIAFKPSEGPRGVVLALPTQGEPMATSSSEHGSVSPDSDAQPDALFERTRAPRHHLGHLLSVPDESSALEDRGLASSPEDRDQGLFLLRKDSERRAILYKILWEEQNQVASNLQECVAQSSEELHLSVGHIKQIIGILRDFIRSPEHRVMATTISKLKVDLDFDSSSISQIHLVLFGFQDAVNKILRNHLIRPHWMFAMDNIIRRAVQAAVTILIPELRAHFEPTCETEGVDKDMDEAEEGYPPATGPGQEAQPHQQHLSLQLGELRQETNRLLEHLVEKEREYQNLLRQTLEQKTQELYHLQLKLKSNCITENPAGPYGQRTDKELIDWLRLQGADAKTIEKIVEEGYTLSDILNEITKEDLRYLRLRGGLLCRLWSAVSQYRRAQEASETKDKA
BDNF/NT-3 growth factors receptor (Homo sapiens), sequence (Q16620 32-822 limits assumed): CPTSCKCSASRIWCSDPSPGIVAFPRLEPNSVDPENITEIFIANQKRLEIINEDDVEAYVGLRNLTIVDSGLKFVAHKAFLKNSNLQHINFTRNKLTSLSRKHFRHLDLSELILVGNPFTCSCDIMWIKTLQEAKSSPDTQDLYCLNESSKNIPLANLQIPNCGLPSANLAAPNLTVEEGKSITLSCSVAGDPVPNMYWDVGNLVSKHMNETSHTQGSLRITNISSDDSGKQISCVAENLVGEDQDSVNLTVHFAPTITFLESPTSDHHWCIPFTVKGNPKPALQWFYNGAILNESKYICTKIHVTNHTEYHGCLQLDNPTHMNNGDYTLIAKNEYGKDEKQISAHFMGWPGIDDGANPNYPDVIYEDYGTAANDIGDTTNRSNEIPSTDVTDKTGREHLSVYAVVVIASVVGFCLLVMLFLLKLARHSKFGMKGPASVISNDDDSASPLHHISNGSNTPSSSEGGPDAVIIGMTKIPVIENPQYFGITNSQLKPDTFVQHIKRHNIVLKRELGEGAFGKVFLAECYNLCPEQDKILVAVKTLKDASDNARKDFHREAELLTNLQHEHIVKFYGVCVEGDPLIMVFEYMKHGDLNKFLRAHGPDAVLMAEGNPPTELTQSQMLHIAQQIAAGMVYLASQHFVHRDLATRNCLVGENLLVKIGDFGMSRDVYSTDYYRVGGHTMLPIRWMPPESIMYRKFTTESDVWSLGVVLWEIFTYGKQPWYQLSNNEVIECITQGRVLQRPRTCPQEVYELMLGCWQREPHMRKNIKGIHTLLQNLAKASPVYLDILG
Phosphatidylinositol 4-phosphate 5-kinase type-1 gamma (Homo sapiens), sequence (O60331 whole entry, the tested form may be a part): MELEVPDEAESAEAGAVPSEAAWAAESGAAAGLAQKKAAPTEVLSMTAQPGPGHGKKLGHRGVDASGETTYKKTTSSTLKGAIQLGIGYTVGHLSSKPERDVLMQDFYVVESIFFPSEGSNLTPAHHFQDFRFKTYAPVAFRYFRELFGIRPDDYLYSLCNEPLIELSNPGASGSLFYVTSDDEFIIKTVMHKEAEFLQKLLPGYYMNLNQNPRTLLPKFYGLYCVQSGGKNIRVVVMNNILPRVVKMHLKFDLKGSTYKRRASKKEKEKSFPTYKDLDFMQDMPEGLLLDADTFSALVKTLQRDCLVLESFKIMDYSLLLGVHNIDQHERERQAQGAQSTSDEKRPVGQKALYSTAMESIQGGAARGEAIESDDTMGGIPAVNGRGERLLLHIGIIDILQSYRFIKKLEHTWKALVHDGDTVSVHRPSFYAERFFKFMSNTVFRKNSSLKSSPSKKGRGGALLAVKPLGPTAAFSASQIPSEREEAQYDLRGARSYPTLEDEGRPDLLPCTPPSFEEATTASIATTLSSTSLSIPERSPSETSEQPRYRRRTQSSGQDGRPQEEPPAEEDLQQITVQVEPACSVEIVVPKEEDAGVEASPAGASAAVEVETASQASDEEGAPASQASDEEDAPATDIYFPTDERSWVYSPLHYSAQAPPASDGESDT
Serine/threonine-protein kinase Nek4 (Homo sapiens), sequence (P51957 whole entry, looked up, the tested form may be a part): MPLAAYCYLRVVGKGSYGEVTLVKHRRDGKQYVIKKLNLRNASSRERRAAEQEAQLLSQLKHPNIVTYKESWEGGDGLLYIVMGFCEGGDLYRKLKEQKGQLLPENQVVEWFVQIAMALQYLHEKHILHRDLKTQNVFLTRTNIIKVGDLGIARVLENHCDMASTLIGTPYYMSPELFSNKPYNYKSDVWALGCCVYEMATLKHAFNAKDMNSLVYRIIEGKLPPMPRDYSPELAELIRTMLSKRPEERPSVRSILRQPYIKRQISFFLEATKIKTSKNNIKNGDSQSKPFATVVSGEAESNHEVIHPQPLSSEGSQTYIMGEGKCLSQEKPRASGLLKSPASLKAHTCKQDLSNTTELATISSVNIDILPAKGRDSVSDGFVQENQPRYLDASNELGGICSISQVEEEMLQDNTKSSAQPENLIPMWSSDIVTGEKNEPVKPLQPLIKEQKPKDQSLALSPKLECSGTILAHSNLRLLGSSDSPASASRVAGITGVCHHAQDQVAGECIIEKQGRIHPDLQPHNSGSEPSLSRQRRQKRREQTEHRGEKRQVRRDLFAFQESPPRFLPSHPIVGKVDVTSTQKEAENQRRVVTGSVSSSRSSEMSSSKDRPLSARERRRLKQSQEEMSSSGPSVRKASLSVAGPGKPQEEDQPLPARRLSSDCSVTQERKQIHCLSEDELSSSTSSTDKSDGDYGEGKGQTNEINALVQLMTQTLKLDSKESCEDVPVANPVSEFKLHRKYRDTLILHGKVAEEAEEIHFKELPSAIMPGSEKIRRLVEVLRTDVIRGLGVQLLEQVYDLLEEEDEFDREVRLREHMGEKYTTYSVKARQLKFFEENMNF
Serine/threonine-protein kinase ULK3 (Homo sapiens), sequence (Q6PHR2 whole entry, the tested form may be a part): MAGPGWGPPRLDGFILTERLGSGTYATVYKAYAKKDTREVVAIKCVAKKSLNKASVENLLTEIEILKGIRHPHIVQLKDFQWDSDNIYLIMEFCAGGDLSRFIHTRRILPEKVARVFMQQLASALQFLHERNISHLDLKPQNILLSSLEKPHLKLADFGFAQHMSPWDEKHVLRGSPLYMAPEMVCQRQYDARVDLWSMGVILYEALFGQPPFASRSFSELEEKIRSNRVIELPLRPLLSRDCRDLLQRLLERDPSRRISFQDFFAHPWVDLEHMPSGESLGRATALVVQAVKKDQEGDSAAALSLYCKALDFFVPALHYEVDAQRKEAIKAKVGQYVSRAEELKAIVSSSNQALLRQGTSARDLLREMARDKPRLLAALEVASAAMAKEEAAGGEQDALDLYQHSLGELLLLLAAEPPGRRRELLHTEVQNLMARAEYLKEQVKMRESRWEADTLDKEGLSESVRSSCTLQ
Calcium/calmodulin-dependent protein kinase type II subunit alpha (Homo sapiens), sequence (Q9UQM7 whole entry, the tested form may be a part): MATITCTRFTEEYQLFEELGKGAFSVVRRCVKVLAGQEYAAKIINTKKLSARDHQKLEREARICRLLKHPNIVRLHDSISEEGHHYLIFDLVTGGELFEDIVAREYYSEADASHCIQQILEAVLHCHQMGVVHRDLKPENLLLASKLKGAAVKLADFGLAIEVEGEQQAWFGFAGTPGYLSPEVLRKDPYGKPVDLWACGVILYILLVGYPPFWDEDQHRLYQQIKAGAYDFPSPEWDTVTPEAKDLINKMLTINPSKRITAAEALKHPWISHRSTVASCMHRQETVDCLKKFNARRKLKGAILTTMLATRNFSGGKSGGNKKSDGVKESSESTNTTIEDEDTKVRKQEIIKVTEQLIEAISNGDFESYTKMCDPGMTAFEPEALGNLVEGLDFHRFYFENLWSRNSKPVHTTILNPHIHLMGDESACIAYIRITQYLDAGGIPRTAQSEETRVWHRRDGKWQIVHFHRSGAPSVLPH

Question: `C=CC(=O)Nc1ccccc1Nc1nc(Nc2ccc(N3CCN(C)CC3)cc2)ncc1C(=O)Nc1c(C)cccc1Cl` was tested. Which Activity [1] did it give?
Answer: The Activity was 86%.

Question: And the Activity [2]?
Answer: The Activity was 100%.

Question: What about the Activity [3] of the same compound?
Answer: The Activity was 100%.

Question: What about the Activity [4] of the same compound?
Answer: Its Activity is 91%.

Question: What about the Activity [5] of the same compound?
Answer: Its Activity is 100%.

Question: What about the Activity [6] of the same compound?
Answer: Its Activity is 100%.

Question: What about the Activity [7] of the same compound?
Answer: The Activity was 100%.

Question: And the Activity [8]?
Answer: Its Activity is 100%.

Question: What about the Activity [9] of the same compound?
Answer: Its Activity is 83%.

Question: What about the Activity [10] of the same compound?
Answer: Its Activity is 96%.

Question: And the Activity [11]?
Answer: The Activity was 80%.

Question: And the Activity [12]?
Answer: Its Activity is 94%.

Question: And the Activity [13]?
Answer: Its Activity is 100%.

Question: And the Activity [14]?
Answer: The Activity was 100%.

Question: And the Activity [15]?
Answer: Its Activity is 100%.

Question: And the Activity [16]?
Answer: Its Activity is 0.1%.

Question: What about the IC50 [17] of the same compound?
Answer: The IC50 was 3 nM.

Question: And the Activity [18]?
Answer: Its Activity is 100%.

Question: What about the Activity [19] of the same compound?
Answer: Its Activity is 100%.

Question: What about the Activity [20] of the same compound?
Answer: The Activity was 100%.

Question: And the Activity [21]?
Answer: The Activity was 100%.

Question: And the Activity [22]?
Answer: The Activity was 65%.

Question: And the Activity [23]?
Answer: The Activity was 100%.
